An excerpt weighted towards active compounds, which were near 2.7% of everything screened.
ABHD4 inh = inhibits mouse alpha/beta hydrolase domain 4; Q8VD66; purified mABHD4, FP-Rh probe fluorescence polarization; AID 720543; 370,000 compounds, 0.54% hits; inhibition, % at 8.92 µM;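 active = inhibition exceeding the mean over every tested compound plus 3 SD, cut at about 30% in these data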;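 note: 0% = plate median of compound wells and 100% = S159A mutant with DMSO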
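Assay system: Wild-type mouse ABHD4 protein | Medium: HEPES pH 7.0 buffer, 150 mM NaCl, 0.01% Pluronic F-127 | Incubation: Enzyme–compound pre-incubation 45 min, then probe 60 min, both 25 °C | Technique: Fluorescence polarization with parallel and perpendicular emission, 525/598 nm | Evaluation: % inhibition of FP-Rh probe binding versus controls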
SIAE inh = blocks human sialic acid acetylesterase; Q9HAT2; SIAE FP-Rh probe binding, fluorescence polarization; inhibition, % at 9.66 µM; 370,000 compounds, 0.69% hits; AID 1053197;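 active = inhibition above a cutoff: mean of compounds within the control limits plus 3 SD of those, cut at about 17% in these data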;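 note: 0% = plate median of compound wells and 100% = probe without SIAE protein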
PRMT1 FP inh = inhibitors of human PRMT1; Q99873; recombinant PRMT1, activity-based probe fluorescence polarization; inhibition, % at 2.79 µM; 370,000 compounds, 1.3% hits;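 active = inhibition above about 21% made by adding two undisclosed values, limit read from the data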
Target sequence (Q99873 whole entry, looked up): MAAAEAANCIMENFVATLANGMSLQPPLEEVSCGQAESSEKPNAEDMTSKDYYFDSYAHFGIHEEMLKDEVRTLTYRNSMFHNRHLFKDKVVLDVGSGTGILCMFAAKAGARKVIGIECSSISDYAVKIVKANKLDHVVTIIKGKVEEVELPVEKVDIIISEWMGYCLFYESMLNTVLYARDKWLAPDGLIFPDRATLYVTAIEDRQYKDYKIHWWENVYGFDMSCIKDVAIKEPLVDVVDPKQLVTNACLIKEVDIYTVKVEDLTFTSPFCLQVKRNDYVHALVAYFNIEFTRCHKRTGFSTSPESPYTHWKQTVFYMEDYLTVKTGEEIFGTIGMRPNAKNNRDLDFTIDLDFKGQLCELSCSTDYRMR
HTRA1 inhibitor = inhibitors of human serine peptidase HTRA1. 340,000 compounds, 0.5% hits. Q92743. inhibition, % at 5.96 µM. AID 504803. recombinant HTRA1, FP-rhodamine activity-based probe, fluorescence polarization; in the data active = inhibition above about 36%;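 note: 0% = enzyme with DMSO and 100% = wells lacking enzyme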
TCR-CD3 inh = blocks the human TCR-CD3 interaction; inhibition, % at 9.4 µM; 360,000 compounds, 0.37% hits; AID 651800; TAMRA-labeled TCR probe fluorescence, biochemical; in the data active = inhibition above about 19%;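 note: recombinant mutant TCR 2C K166C tagged with TAMRA read by polarization; 0% = receptor in buffer alone and 100% = receptor with positive control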
SIAE inh conf = human SIAE inhibition, confirmation. shares compounds with SIAE inh. SIAE FP-Rh activity-based probe, fluorescence polarization. inhibition, % at 9.66 µM. 2,300 compounds, 13% hits. AID 1117263;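 active = mean inhibition of the replicates above the hit cutoff set in the primary screen, cut at about 17% in these data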;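 note: 0% = SIAE with DMSO and probe and 100% = probe without SIAE; inhibitors lower polarization as more probe stays unbound to SIAE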
An asterisk follows results filed as active; / = not tested or not shown.

SMILES	ABHD4 inh	SIAE inh	PRMT1 FP inh	HTRA1 inhibitor	TCR-CD3 inh	SIAE inh conf
NC(=O)[C@@H]1CCCN1C(=O)[C@@H](Cc1ccccc1)NC(=O)[C@H]1O[C@@H](n2ccc(=O)[nH]c2=O)[C@H](O)[C@@H]1O	-2	49*	0	/	6	41*
COc1ccc(NC(=O)c2cc3c(-c4ccc(OC)c(OC)c4)nn(C)c3s2)cc1OC	17	19*	0	14	9	13
O=C(Cc1csc(NC(=O)c2ccccc2)n1)NO	12	22*	0	7	-6	15
CCc1nnc(NC(=O)CCn2cnc3ccccc3c2=O)s1	-7	22*	-1	/	2	1
COc1ccc(NC(=O)Nc2cc(F)ccc2C)cc1	-3	20*	-3	2	9	-1
COc1ccc(OC)c(NC(=O)CCN2CC(C)CC(C)C2)c1 (stereo not given)	/	/	/	-5	/	/
CC(C)(C)C(=O)OC12CCCN(C1)/C(=C/c1ccc(C#N)cc1)C2 (stereo not given)	4	39*	-6	/	/	1
C=C(C)c1cccc(C(C)(C)NC(=O)Nc2ccc3[nH]c(=O)[nH]c3c2)c1	3	19*	0	5	1	3
CC(=O)NC(C)c1cc(Cl)c2ccccc2c1O (stereo not given)	0	6	-1	-1	2	/
C[C@H]1[C@@H](OC(=O)NCc2ccccc2Cl)CC[C@@]23CCCN2C(=O)CCC[C@@H]13	-6	2	3	/	/	/
O=C(N/N=C/c1cccc(O)c1)c1cc(-c2ccccc2)nc2ccccc12	-56	-34	-1	-55	-2	/
Cc1ccccc1Cn1c2ccccc2c2cnn(CC(=O)NCc3ccccn3)c(=O)c21	-8	20*	2	-4	-5	0
CCN1C(=O)[C@H]2[C@@H](c3ccc(C)cc3)N3C(=O)N(c4cccc(Cl)c4)C(=O)[C@@]3(C)[C@H]2C1=O	1	23*	0	-8	7	4
Cc1cc(=O)[nH]c(SCC(=O)Nc2ccc(N3CCCCC3)cc2)n1	1	2	0	1	4	/
C[C@@H]1COc2cc(N3CCOCC3)ccc2S(=O)(=O)N1	-3	-2	-3	/	3	/
O=C(c1ccc([N+](=O)[O-])cc1)N1CCCC1	0	-5	7	3	-4	/
O=[N+]([O-])c1ccc(-c2nc3ccc([N+](=O)[O-])cc3[nH]2)cc1	-10	18*	-1	-4	6	7
CS(=O)(=O)N1CCC(c2noc(-c3ccc(C(F)(F)F)cc3)n2)CC1	-2	28*	-1	-4	-1	-1
COc1cccc(/C=C2/SC(=S)N(CCCC(=O)Nc3ccc(O)cc3)C2=O)c1	-29	-12	-2	-11	-3	/
N=C1/C(=C\c2coc3ccccc3c2=O)C(=O)N=C2SC(c3ccncc3)=NN12	-8	-102	-2	-61	-2	/
Cc1cc2nc(C)c(Cl)c(=O)n2[nH]1	-4	35*	-2	1	4	-1
O=[N+]([O-])c1cccc(-c2csc(N/N=C/c3cccc(O)c3)n2)c1	8	27*	0	4	7	0
O=C(NCC(=O)N1CCN(c2ncccn2)CC1)c1ccc(F)cc1	0	22*	-6	11	-6	-5
CCCC[n+]1c2ccccc2cc2ccccc21	17	2	4	17	8	/
CCOc1ccc(N=c2scc(-c3ccccc3)n2CCO)cc1	13	4	13	-1	3	/
SMILES	ABHD4 inh	SIAE inh	PRMT1 FP inh	HTRA1 inhibitor	TCR-CD3 inh	SIAE inh conf
Cc1ccc(C(=O)COC(=O)c2cccc(NC(=O)c3ccc([N+](=O)[O-])cc3[N+](=O)[O-])c2)cc1	-57	21*	0	6	-1	-29
CCn1nnnc1NCc1ccc(SC)cc1	6	17*	-5	8	-1	8
O=C1CN(C(=O)C2CCCCC2)C=CN1CCc1ccccc1Br	-2	-4	3	/	/	/
CCOC(=O)C1=CCN(S(=O)(=O)c2ccc(Br)cc2)C1c1cccc(F)c1 (stereo not given)	-5	-4	4	/	2	/
Cc1ccc(CNC(=O)COc2ccc(C)nc2[N+](=O)[O-])cc1	-1	2	-2	3	9	/
Cn1c(=O)c(C(=O)Nc2ncccc2O)c(O)c2ccccc21	0	9	0	0	16	/
CCc1ccc(NC(=O)C(C)Sc2nnc(CN3CCCC3)o2)cc1 (stereo not given)	0	19*	1	4	-1	2
NS(=O)(=O)c1cccc(NC(=O)CC2(CC(=O)O)CCCC2)c1	4	36*	-2	2	2	-1
Cc1ccc(N(CC(=O)NC2CCCC2)C(=O)CCC(=O)Nc2nccs2)cc1C	2	18*	-1	5	6	1
CC(=O)c1cnc(-c2ccccc2Cl)s1	5	-4	-2	2	12	/
O=C(Nc1nnc(-c2cccs2)o1)c1ccco1	2	19*	7	12	-1	4
COc1ccc(C(=O)N(C)Cc2ccc(C)o2)cc1OC1CCN(C(C)=O)CC1	-3	-2	6	-2	-1	/
CCOC(=O)c1cnc2c(C)cccc2c1NCc1ccco1	0	-1	-1	-29	5	/
COc1ccccc1-c1noc2ncnc(Nc3ccc4c(c3)OCO4)c12	-5	-3	-2	-2	3	/
CN(C(=O)c1ccc(N2CCOCC2)c([N+](=O)[O-])c1)C1CCCCC1	2	17*	-4	8	1	2
Cn1c(=O)c(Nc2ccc(Cl)cc2)c2c3c(cccc31)C(=O)c1ccccc1-2	42*	31*	93*	/	42*	35*
COc1ccc2nc(SCC(=O)N(C)CC(=O)Nc3ccc(F)cc3)[nH]c2c1	7	18*	-1	-4	2	-3
O=C(N/N=C1/CC2CCC1C2)c1cc2ccccc2cc1O (stereo not given)	29	19*	0	32	7	-8
O=C(CSc1nnc(COc2ccccc2)n1-c1ccc(Cl)cc1)Nc1ccc2c(c1)OCCO2	-12	-1	0	/	/	/
O=C(COC(=O)c1cc(Cl)ccc1O)NCCC1=CCCCC1	-1	17*	0	1	-4	0
COC(=O)C1CN(Cc2ccc(C)cc2)CCS(=O)(=O)N1Cc1cn(Cc2ccc(F)cc2)nn1 (stereo not given)	-2	60*	-2	/	/	-3
COCc1cc(C)nc(SCC(=O)Nc2ccc3c(c2)OCO3)c1C#N	-8	17*	-3	1	0	0
COc1ccc(C(=O)CCNc2ccc3c(c2)OCCO3)cc1	4	18*	4	3	0	4
CCn1c(C)nc2cc(C(=O)NNC(=O)CCC3CCCCC3)ccc21	/	/	/	0	/	/

Source: PubChem (The Scripps Research Institute Molecular Screening Center)
